# Assay results published in ChEMBL document CHEMBL4184234, “Synthesis of novel (-)-epicatechin derivatives as potential endothelial GPER agonists: Evaluation of biological effects” (Bioorg Med Chem Lett, 2018).
# Active and inactive are the calls of the source. No cut-off for these calls is given here.
# Species on record: Bos taurus
# Assay: Agonist activity at GPER in BCAEC assessed as increase in eNOS Ser1179 phosphorylation at 1 uM pre-incubated with 1 uM GPER antagonist G15 for 30 mins followed by compound incubation for 10 mins by Western blot relative to untreated control
# Design: scale not given: the % may be the effect or the level left
# In short: (§1)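 Bovine coronary artery endothelial cells stimulated 10 min with 1 μM ligand; (−)-epicatechin at 1 μM as reference. For GPER blockade, cells pre-incubated 30 min with G15 (1 μM) before ligand. Ser1179-phosphorylated eNOS immunodetected by Western blot. Control set to 1, or Epi set to 100% with derivatives expressed as percent of Epi. Mean ± SEM, n=5 per group.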
row,SMILES,Activity
1,CS(=O)(=O)O[C@@H]1Cc2c(O)cc(O)cc2O[C@@H]1c1ccc(O)c(O)c1,53%
2,Oc1cc(O)c2c(c1)O[C@H](c1ccc(O)c(O)c1)[C@H](O)C2,55.6%
3,C#CCO[C@@H]1Cc2c(O)cc(O)cc2O[C@@H]1c1ccc(O)c(O)c1,59.3%

# The remaining lines, values ahead:
row,Activity,SMILES
1,57.4%,C#CCOc1cc(OCC#C)c2c(c1)O[C@H](c1ccc(OCC#C)c(OCC#C)c1)[C@H](O)C2
2,54.8%,C#CCOc1cc(OCC#C)c2c(c1)O[C@H](c1ccc(OCC#C)c(OCC#C)c1)[C@H](OCC#C)C2

# Species on record: Bos taurus
# Assay: Agonist activity at GPER in BCAEC assessed as increase in nitric oxide production at 1 uM pre-incubated with 1 uM GPER antagonist G15 for 30 mins followed by compound incubation for 10 mins by nitrate/nitrite fluorometric assay relative to untreated control
# Design: scale not given: the % may be the effect or the level left
# In short: (§2)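 BCAEC given 1 μM ligand for 10 min, with 1 μM (−)-epicatechin as reference; GPER blockade by 30 min pre-incubation with 1 μM G15 before ligand. Nitrates/nitrites in supernatant measured as surrogate of NO synthesis. Values normalized to control (set to 1) or to Epi (100%). Mean ± SEM, n=5 per group.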
row,SMILES,Activity
1,CS(=O)(=O)O[C@@H]1Cc2c(O)cc(O)cc2O[C@@H]1c1ccc(O)c(O)c1,41.8%
2,Oc1cc(O)c2c(c1)O[C@H](c1ccc(O)c(O)c1)[C@H](O)C2,60%
3,C#CCO[C@@H]1Cc2c(O)cc(O)cc2O[C@@H]1c1ccc(O)c(O)c1,70.9%

# The next lines start with the values.
row,Activity,SMILES
1,63.6%,C#CCOc1cc(OCC#C)c2c(c1)O[C@H](c1ccc(OCC#C)c(OCC#C)c1)[C@H](O)C2
2,60%,C#CCOc1cc(OCC#C)c2c(c1)O[C@H](c1ccc(OCC#C)c(OCC#C)c1)[C@H](OCC#C)C2

# Species on record: Bos taurus
# Assay: Binding affinity to GPER in BCAEC protein extracts using compound loaded on to affinity chromatography Agarose columns incubated overnight at 4 degC with mild tumbling by Coomassie-blue staining based SDS-PAGE and Western blot method
# In short: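 Propargyl derivative coupled to agarose-azide beads by click chemistry; coupling gauged by fluorescence of washings against an external calibration curve. Three control columns lacked ligand and/or copper sulfate/ascorbate. BCAEC protein extract (0.8–1.0 mg) loaded, overnight 4 °C with mild tumbling. Washed with 5 mM EDTA/0.5% SDS/250 mM NaCl in PBS pH 7.5, then PBS. Eluted in PBS with 8 M urea, concentrated, run on SDS-PAGE with Coomassie staining. Western blot used monoclonal GPER antibody.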
row,Activity,SMILES
1,Active,Oc1cc(O)c2c(c1)O[C@H](c1ccc(O)c(O)c1)[C@H](O)C2

# Species on record: Bos taurus
# Assay: Agonist activity at GPER in BCAEC assessed as increase in eNOS Ser1179 phosphorylation at 1 uM incubated for 10 mins by Western blot relative to untreated (-)-epicatechin
# In short: as §1
row,SMILES,Activity
1,CS(=O)(=O)O[C@@H]1Cc2c(O)cc(O)cc2O[C@@H]1c1ccc(O)c(O)c1,64.8%
2,C#CCO[C@@H]1Cc2c(O)cc(O)cc2O[C@@H]1c1ccc(O)c(O)c1,137%

# Next, values leading:
row,Activity,SMILES
1,111%,C#CCOc1cc(OCC#C)c2c(c1)O[C@H](c1ccc(OCC#C)c(OCC#C)c1)[C@H](O)C2
2,92.6%,C#CCOc1cc(OCC#C)c2c(c1)O[C@H](c1ccc(OCC#C)c(OCC#C)c1)[C@H](OCC#C)C2

# Species on record: Bos taurus
# Assay: Agonist activity at GPER in BCAEC assessed as increase in nitric oxide production at 1 uM incubated for 10 mins by nitrate/nitrite fluorometric assay relative to untreated (-)-epicatechin
# In short: as §2
row,SMILES,Activity
1,CS(=O)(=O)O[C@@H]1Cc2c(O)cc(O)cc2O[C@@H]1c1ccc(O)c(O)c1,54.5%
2,C#CCO[C@@H]1Cc2c(O)cc(O)cc2O[C@@H]1c1ccc(O)c(O)c1,142%

# The next lines start with the values.
row,Activity,SMILES
1,107%,C#CCOc1cc(OCC#C)c2c(c1)O[C@H](c1ccc(OCC#C)c(OCC#C)c1)[C@H](O)C2
2,102%,C#CCOc1cc(OCC#C)c2c(c1)O[C@H](c1ccc(OCC#C)c(OCC#C)c1)[C@H](OCC#C)C2
